Measurements as given in ChEMBL document CHEMBL1149790, “Synthesis of some novel thiourea derivatives obtained from 5-[(4-aminophenoxy)methyl]-4-alkyl/aryl-2,4-dihydro-3H-1,2,4-triazole-3-thiones and evaluation as antiviral/anti-HIV and anti-tuberculosis agents” (Eur J Med Chem, 2008).
Converted amounts (≈) assume the structure as drawn. The source made the active and inactive calls. No cut-off for these calls is given here.

Tests used:
Human alphaherpesvirus 1 [1] = test: Antiviral activity against HSV1 KOS in human E6SM cells assessed as reduction of virus-induced cytopathogenicity; assay type: functional; details: Human alphaherpesvirus 1, KOS
Procedure, shortened: (§1)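 Confluent cell monolayers (E6SM, HEL, HeLa or Vero, per line) inoculated with 100 CCID50 virus; 1 h adsorption, residual virus removed, then incubated with compound at 400, 200, 100 … µg/ml. Cytopathicity scored once complete in untreated virus controls; MIC = concentration inhibiting virus-induced cytopathicity.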

Human alphaherpesvirus 2 [2] = test: Antiviral activity against HSV2 G in human E6SM cells assessed as reduction of virus-induced cytopathogenicity; assay type: functional; details: Human alphaherpesvirus 2, G; procedure, shortened: as §1
Human betaherpesvirus 5 [3] = test: Antiviral activity against human cytomegalovirus Davis infected HEL cells assessed as reduction in virus plaque formation; assay type: functional, organism-based; details: Human betaherpesvirus 5, Davis
[4] = tested on: Respiratory syncytial virus; test: Antiviral activity against respiratory syncytial virus in human HeLa cells assessed as inhibition of virus-induced cytopathogenicity; assay type: functional; procedure, shortened: as §1
[5] = Cytotoxicity against human E6SM cells; assay type: cell-based; details: E6SM cells
Procedure, shortened: (§2)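 Uninfected cell cultures exposed to test compounds alongside antiviral assays; minimum cytotoxic concentration (MCC) = concentration causing a microscopically detectable alteration of cell morphology.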

[6] = tested on: Vesicular stomatitis virus; test: Antiviral activity against in Vesicular stomatitis virus in human E6SM cells assessed as reduction of virus-induced cytopathogenicity; assay type: functional; procedure, shortened: as §1
Vero = test: Cytotoxicity against african green monkey Vero cells; assay type: cell-based; details: chlorocebus sabaeus; procedure, shortened: as §2
Human betaherpesvirus 5 [7] = test: Antiviral activity against human cytomegalovirus AD169 infected HEL cells assessed as reduction in virus plaque formation; assay type: functional, organism-based; details: Human betaherpesvirus 5, AD169, HEL
[8] = tested on: Vesicular stomatitis virus; test: Antiviral activity against vesicular stomatitis virus in human HeLa cells assessed as inhibition of virus-induced cytopathogenicity; assay type: functional; procedure, shortened: as §1
[9] = tested on: Human immunodeficiency virus 2; test: Antiviral activity against HIV2 ROD in human MT4 cells assessed as protection against virus-induced cytopathogenicity by MTT assay; assay type: functional, organism-based; parameters: Activity: concentration or dose not given beside the values; details: for IC50: Human immunodeficiency virus 2, ROD, MT4
Procedure, shortened: (§3)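 MT-4 cells at 6 × 10⁵ cells/ml infected with HIV-1 IIIB or HIV-2 ROD at 100–300 CCID50; compounds in serial five-fold dilutions, triplicate mock- and virus-infected wells. MTT viability read at 540 and 690 nm after 5 days, median OD of three wells; EC50 = 50% protection from viral cytopathic effect.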

[10] = tested on: Vesicular stomatitis virus; test: Antiviral activity against in Vesicular stomatitis virus in human HEL cells assessed as reduction of virus-induced cytopathogenicity; assay type: functional; procedure, shortened: as §1
Human alphaherpesvirus 2 [11] = test: Antiviral activity against HSV2 G in human HEL cells assessed as reduction of virus-induced cytopathogenicity; assay type: functional; details: Human alphaherpesvirus 2, G; procedure, shortened: as §1
Human alphaherpesvirus 1 [12] = test: Antiviral activity against thymidine kinase deficient and acyclovir resistant HSV1 KOS in human E6SM cells assessed as reduction of virus-induced cytopathogenicity; assay type: functional; details: Human alphaherpesvirus 1, KOS; procedure, shortened: as §1
Sindbis virus = test: Antiviral activity against Sindbis virus in african green monkey Vero cells assessed as reduction of virus-induced cytopathogenicity; assay type: functional; procedure, shortened: as §1
Human alphaherpesvirus 3 [13] = test: Antiviral activity against TK+ VZV OKA infected HEL cells assessed as reduction in virus plaque formation; assay type: functional, organism-based; details: Human alphaherpesvirus 3, OKA
[14] = Cytotoxicity against human HeLa cells; assay type: cell-based; procedure, shortened: as §2
[15] = Cytotoxicity against human HEL cells assessed as reduction of cell growth; assay type: cell-based
Procedure, shortened: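 HEL cells; CC50 = compound concentration reducing cell growth by 50%.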

[16] = Cytotoxicity against human HEL cells assessed as alteration of cell morphology; assay type: cell-based; procedure, shortened: as §2
Human alphaherpesvirus 1 [17] = test: Antiviral activity against HSV1 KOS in human HEL cells assessed as reduction of virus-induced cytopathogenicity; assay type: functional; details: Human alphaherpesvirus 1, KOS; procedure, shortened: as §1
[18] = tested on: Mammalian orthoreovirus 1; test: Antiviral activity against Reo virus 1 in african green monkey Vero cells assessed as reduction of virus-induced cytopathogenicity; assay type: functional; procedure, shortened: as §1
Coxsackievirus B4 [19] = test: Antiviral activity against Coxsackie virus B4 in african green monkey Vero cells assessed as reduction of virus-induced cytopathogenicity; assay type: functional; details: Enterovirus B; procedure, shortened: as §1
Human alphaherpesvirus 1 [20] = test: Antiviral activity against thymidine kinase deficient and acyclovir resistant HSV1 KOS in human HEL cells assessed as reduction of virus-induced cytopathogenicity; assay type: functional; details: Human alphaherpesvirus 1, KOS; procedure, shortened: as §1
Human alphaherpesvirus 3 [21] = test: Antiviral activity against TK- VZV 07/1 infected HEL cells assessed as reduction in virus plaque formation; assay type: functional, organism-based; details: Human alphaherpesvirus 3, 07/1, HEL
[22] = tested on: Mycobacterium tuberculosis; test: Antitubercular activity against Mycobacterium tuberculosis H37Rv at 6.25 ug/ml by MABA assay; assay type: functional
[23] = Cytotoxicity against human MT4 cells by MTT assay; assay type: cell-based
Procedure, shortened: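 Mock-infected MT-4 cells (6 × 10⁵ cells/ml) with serial five-fold compound dilutions in triplicate; MTT reduction read at 540 and 690 nm after 5 days, median OD of three wells; CC50 = concentration reducing OD540 of mock-infected control by 50%.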

Coxsackievirus B4 [24] = test: Antiviral activity against Coxsackie virus B4 in human HeLa cells assessed as inhibition of virus-induced cytopathogenicity; assay type: functional; details: Enterovirus B; procedure, shortened: as §1
Punta Toro virus = test: Antiviral activity against Punta Toro virus in african green monkey Vero cells assessed as reduction of virus-induced cytopathogenicity; assay type: functional; procedure, shortened: as §1
[25] = tested on: Human immunodeficiency virus 1; test: Antiviral activity against HIV1 3B in human MT4 cells assessed as protection against virus-induced cytopathogenicity by MTT assay; assay type: functional, organism-based; parameters: Activity: concentration or dose not given beside the values; details: for IC50: Human immunodeficiency virus 1, 3B, MT4; procedure, shortened: as §3
Human respirovirus 3 = test: Antiviral activity against Parainfluenza 3 virus in african green monkey Vero cells assessed as reduction of virus-induced cytopathogenicity; assay type: functional; procedure, shortened: as §1

C=CCn1c(COc2ccc(NC(=S)NCC)cc2)n[nH]c1=S
MIC (Human alphaherpesvirus 1 [1]): > 400 µg/mL
MIC (Human alphaherpesvirus 2 [2]): > 400 µg/mL
EC50 (Human betaherpesvirus 5 [3]): > 100 µg/mL
MIC [4]: > 80 µg/mL
MCC [5]: > 400 µg/mL
MIC [6]: > 400 µg/mL
Activity (Vero): 400 µg/mL
EC50 (Human betaherpesvirus 5 [7]): > 100 µg/mL
MIC [8]: > 80 µg/mL
Activity [9]: 2.5%
IC50 [9]: > 86.2 µg/mL
MIC [10]: > 400 µg/mL
MIC (Human alphaherpesvirus 2 [11]): > 400 µg/mL
MIC (Human alphaherpesvirus 1 [12]): > 400 µg/mL
MIC (Sindbis virus): > 80 µg/mL
EC50 (Human alphaherpesvirus 3 [13]): 64 µg/mL (≈ 183 µM)
MCC [14]: 400 µg/mL
CC50 [15]: > 50 µg/mL
MCC [16]: > 400 µg/mL
MIC (Human alphaherpesvirus 1 [17]): > 400 µg/mL
MIC [18]: > 80 µg/mL
MIC (Coxsackievirus B4 [19]): 80 µg/mL (≈ 229 µM)
MIC (Human alphaherpesvirus 1 [20]): > 400 µg/mL
EC50 (Human alphaherpesvirus 3 [21]): 64 µg/mL (≈ 183 µM)
Activity [22]: inactive
CC50 [23]: 90 µg/mL (≈ 258 µM)
MIC (Coxsackievirus B4 [24]): > 80 µg/mL
MIC (Punta Toro virus): > 80 µg/mL
Activity [25]: 4%
IC50 [25]: > 76.5 µg/mL
MIC (Human respirovirus 3): > 80 µg/mL

CCn1c(COc2ccc(N)cc2)n[nH]c1=S
MIC (Human alphaherpesvirus 1 [1]): > 400 µg/mL
MIC (Human alphaherpesvirus 2 [2]): 240 µg/mL (≈ 959 µM)
EC50 (Human betaherpesvirus 5 [3]): > 100 µg/mL
MIC [4]: > 400 µg/mL
MCC [5]: > 400 µg/mL
MIC [6]: > 400 µg/mL
Activity (Vero): 80 µg/mL
EC50 (Human betaherpesvirus 5 [7]): > 100 µg/mL
MIC [8]: > 400 µg/mL
Activity [9]: 8%
IC50 [9]: > 125 µg/mL
MIC [10]: > 400 µg/mL
MIC (Human alphaherpesvirus 2 [11]): 240 µg/mL (≈ 959 µM)
MIC (Human alphaherpesvirus 1 [12]): 240 µg/mL (≈ 959 µM)
MIC (Sindbis virus): > 16 µg/mL
EC50 (Human alphaherpesvirus 3 [13]): > 100 µg/mL
MCC [14]: ≥ 400 µg/mL
CC50 [15]: > 50 µg/mL
MCC [16]: > 400 µg/mL
MIC (Human alphaherpesvirus 1 [17]): > 400 µg/mL
MIC [18]: > 16 µg/mL
MIC (Coxsackievirus B4 [19]): > 16 µg/mL
MIC (Human alphaherpesvirus 1 [20]): 240 µg/mL (≈ 959 µM)
EC50 (Human alphaherpesvirus 3 [21]): > 100 µg/mL
Activity [22]: inactive
CC50 [23]: > 125 µg/mL
MIC (Coxsackievirus B4 [24]): > 400 µg/mL
MIC (Punta Toro virus): > 16 µg/mL
Activity [25]: 6%
IC50 [25]: > 125 µg/mL
MIC (Human respirovirus 3): > 16 µg/mL

C=CCNC(=S)Nc1ccc(OCc2n[nH]c(=S)n2CC=C)cc1
MIC (Human alphaherpesvirus 1 [1]): 240 µg/mL (≈ 664 µM)
MIC (Human alphaherpesvirus 2 [2]): 240 µg/mL (≈ 664 µM)
EC50 (Human betaherpesvirus 5 [3]): 77 µg/mL (≈ 213 µM)
MIC [4]: > 80 µg/mL
MCC [5]: > 400 µg/mL
MIC [6]: > 400 µg/mL
Activity (Vero): 400 µg/mL
EC50 (Human betaherpesvirus 5 [7]): 100 µg/mL (≈ 277 µM)
MIC [8]: > 80 µg/mL
Activity [9]: 1%
IC50 [9]: > 69.7 µg/mL
MIC [10]: > 400 µg/mL
MIC (Human alphaherpesvirus 2 [11]): 240 µg/mL (≈ 664 µM)
MIC (Human alphaherpesvirus 1 [12]): 240 µg/mL (≈ 664 µM)
MIC (Sindbis virus): > 80 µg/mL
EC50 (Human alphaherpesvirus 3 [13]): 41 µg/mL (≈ 113 µM)
MCC [14]: 400 µg/mL
CC50 [15]: > 50 µg/mL
MCC [16]: > 400 µg/mL
MIC (Human alphaherpesvirus 1 [17]): 240 µg/mL (≈ 664 µM)
MIC [18]: > 80 µg/mL
MIC (Coxsackievirus B4 [19]): 48 µg/mL (≈ 133 µM)
MIC (Human alphaherpesvirus 1 [20]): 240 µg/mL (≈ 664 µM)
EC50 (Human alphaherpesvirus 3 [21]): 46 µg/mL (≈ 127 µM)
inhibition at 6.25 µg/mL [22]: 59%
CC50 [23]: 71.5 µg/mL (≈ 198 µM)
MIC (Coxsackievirus B4 [24]): > 80 µg/mL
MIC (Punta Toro virus): > 80 µg/mL
Activity [25]: 3%
IC50 [25]: > 66.5 µg/mL
MIC (Human respirovirus 3): > 80 µg/mL

Nc1ccc(OCc2n[nH]c(=S)n2-c2ccccc2)cc1
MIC (Human alphaherpesvirus 1 [1]): > 400 µg/mL
MIC (Human alphaherpesvirus 2 [2]): 240 µg/mL (≈ 804 µM)
EC50 (Human betaherpesvirus 5 [3]): > 100 µg/mL
MIC [4]: > 400 µg/mL
MCC [5]: > 400 µg/mL
MIC [6]: > 400 µg/mL
Activity (Vero): 400 µg/mL
EC50 (Human betaherpesvirus 5 [7]): > 100 µg/mL
MIC [8]: > 400 µg/mL
Activity [9]: 2.5%
IC50 [9]: > 125 µg/mL
MIC [10]: > 400 µg/mL
MIC (Human alphaherpesvirus 2 [11]): 240 µg/mL (≈ 804 µM)
MIC (Human alphaherpesvirus 1 [12]): > 400 µg/mL
MIC (Sindbis virus): > 80 µg/mL
EC50 (Human alphaherpesvirus 3 [13]): > 100 µg/mL
MCC [14]: > 400 µg/mL
CC50 [15]: > 50 µg/mL
MCC [16]: > 400 µg/mL
MIC (Human alphaherpesvirus 1 [17]): > 400 µg/mL
MIC [18]: > 80 µg/mL
MIC (Coxsackievirus B4 [19]): 48 µg/mL (≈ 161 µM)
MIC (Human alphaherpesvirus 1 [20]): > 400 µg/mL
EC50 (Human alphaherpesvirus 3 [21]): > 100 µg/mL
Activity [22]: inactive
CC50 [23]: > 125 µg/mL
MIC (Coxsackievirus B4 [24]): > 400 µg/mL
MIC (Punta Toro virus): > 80 µg/mL
Activity [25]: 2%
IC50 [25]: > 125 µg/mL
MIC (Human respirovirus 3): > 80 µg/mL
